Assay outcomes deposited in PubChem by Sanford-Burnham Center for Chemical Genomics.
Compounds with a hit are over-represented: about 1.5% of the library has one in this group of screens.
CCR6 antagonist: CCR6 (human) receptor antagonism; P51684; CHO-K1 CCR6 PathHunter beta-arrestin, luminescence, CCL20-stimulated; inhibition, % at 20 µM; 340,000 compounds, 0.49% hits; AID 493098;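 active = compounds whose inhibition of the agonist-driven luminescence signal at 20 µM reaches about 50%, limit read from the data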;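 also: cells stimulated with CCL20 at 14 nM final; plate controls were DMSO with CCL20 for no effect and DMSO without agonist for full effect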
EBI2 block: blocks human EBI2 receptor beta-arrestin signaling; P32249; EBI2 beta-arrestin recruitment, luminescence, 7a,25-OHC stimulated; inhibition, % at 5 µM; 360,000 compounds, 0.81% hits; in the data active = inhibition above about 38%;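 also: enzyme fragment complementation signal reports receptor beta-arrestin coupling in cells; 0% = agonist plus DMSO wells and 100% = wells without agonist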
Target sequence (P32249 whole entry, looked up, the tested form may be a part): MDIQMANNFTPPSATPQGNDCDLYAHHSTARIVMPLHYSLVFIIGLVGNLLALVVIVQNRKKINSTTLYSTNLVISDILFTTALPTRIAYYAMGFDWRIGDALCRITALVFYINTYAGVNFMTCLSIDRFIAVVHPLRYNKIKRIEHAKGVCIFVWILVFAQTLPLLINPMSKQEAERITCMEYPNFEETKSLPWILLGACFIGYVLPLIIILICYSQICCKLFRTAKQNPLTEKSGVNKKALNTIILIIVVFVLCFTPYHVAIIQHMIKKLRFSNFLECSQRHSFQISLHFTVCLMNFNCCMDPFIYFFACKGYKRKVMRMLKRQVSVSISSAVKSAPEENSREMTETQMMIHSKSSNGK
APJ ag: activates the human apelin receptor APJ. activation, % at 20 µM. AID 2520. CHO-K1 APJ PathHunter beta-arrestin, luminescence; 0% DMSO wells, 100% apelin. 330,000 compounds, 0.11% hits. P35414;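 active = activation more than six SD over the plate average, tested at 20 µM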;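 also: 0% = DMSO alone and 100% = apelin-13 at 10 nM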
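Incubation: overnight seeding, 90 min compound at 25 °C, 1 h detection; test system: PathHunter CHO-K1 APJ (AGTRL-1) beta-arrestin reporter cells; amount: 1000 cells/well; doses: one dose, 20 µM compound, 1% DMSO; measured by: beta-gal luminescence; measure: agonist-driven arrestin binding to APJ; benchmarks: negative DMSO alone, positive Apelin-13 at 10 nM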
APJ antag: blocks the human apelin receptor APJ | P35414 | CHO-K1 APJ beta-arrestin complementation, luminescence | inhibition, % at 20 µM | 330,000 compounds, 0.32% hits;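 active = inhibition above about 40% at 20 µM, limit read from the data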;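 also: cells challenged with 10 nM apelin-13 agonist together with compound; plate controls were apelin-13 plus DMSO wells for no effect and DMSO wells lacking apelin-13 for full effect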
CXCR6 block: inhibitors of human CXCR6 receptor | O00574 | CHO-K1 PathHunter CXCR6 beta-arrestin, luminescence | inhibition, % at 20 µM | 360,000 compounds, 0.36% hits | AID 602244; in the data active = inhibition above about 34%, passing the limit was not always enough;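 also: antagonist mode with CXCL16 agonist at 10 nM final; 0% = 10 nM CXCL16 with DMSO and 100% = unstimulated wells without agonist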
* marks the source's active call; other numbers are inactive results; . = not tested or not shown; ! = a repeat was not active.

SMILES | CCR6 antagonist | EBI2 block | APJ ag | APJ antag | CXCR6 block
COc1ccc(-c2nc3c(c(=O)[nH]c(=O)n3Cc3ccccc3)n2C)cc1 | 6 | 10 | -3 | -2 | 15
CN(C)CCCN(C(=O)CCOc1ccccc1)c1nc2c(F)cccc2s1 | 20 | 48* | . | . | 13
O=C(c1cccs1)c1no[n+]([O-])c1C(=O)c1cccs1 | 4 | 4 | 30* | -7 | -11
O=C(NCc1cccnc1)/C(=C\c1ccc(-c2ccc(Cl)c(Cl)c2)o1)S(=O)(=O)c1ccccc1 | 45 | 64* | . | . | 24
COc1cccc(C(NC(C)=O)c2nc(-c3ccc4ccccc4c3)cs2)c1 (configuration not stated) | . | 1 | . | . | 0
COc1ccc(NC(=O)C[C@H]2C(=O)N(c3ccc(Br)cc3)C[C@@H]2c2ccc(OC)cc2)cc1 | . | 27 | . | . | 9
COc1ccc(N2C(=O)CC(Cc3ccc(Br)cc3)C2=O)cc1 (configuration not stated) | -1 | 8 | -2 | 18 | -3
Nc1ccn(CCCN2CCN(C(=O)C3CC3)CC2)c(=O)n1 | . | -6 | . | . | 3
COc1ccc(N=C2S/C(=C\c3ccc(Cl)c([N+](=O)[O-])c3)C(=O)N2CCN(C)C)cc1 | 25 | 62* | 0 | 19 | 17
CCN(CC)c1ccc(/C=C2\CCC(/C=C(/C#N)C(=O)Nc3ccccc3F)=C2N2CCOCC2)cc1 | 102* | 27 | . | . | 45*
COc1ccccc1CN(CC(=O)NCc1ccco1)C(=O)CNS(=O)(=O)c1ccccc1 | 61* | 3 | -4 | 8 | -5
O=C(NC(=S)Nc1ccc(Oc2ccccc2)cc1)c1ccc(Cl)cc1 | 46 | -7 | 0 | 16 | 28
O=C(NCc1ccc2c(c1)OCO2)C1CCN(S(=O)(=O)c2cccs2)CC1 | 5 | 10 | -2 | -5 | -3
O=C(COc1ccccc1Br)NCCC1=CCCCC1 | 16 | 16 | -4 | 5 | 4
CC(=O)NC(c1ccc(C)cc1)c1cc([N+](=O)[O-])c2cccnc2c1O (configuration not stated) | . | 14 | -4 | 6 | 48*
CS(=O)(=O)c1ccc(S(=O)CC(=O)OCc2ccccc2)c([N+](=O)[O-])c1 (configuration not stated) | . | 41* | . | . | 52*
O=C1C=C(c2cccc3c2sc2ccccc23)C[C@@H](c2ccc(F)cc2)C1 | 9 | 67* | -4 | -3 | -5
CC1CCc2c(sc(NC(=O)c3ccc(-c4ccccc4[N+](=O)[O-])o3)c2C#N)C1 (configuration not stated) | 58* | 28 | -7 | 24 | 33
COc1ccc(Nc2oc(COc3ccc(Cl)cc3)nc2C#N)cc1 | 11 | 18 | 4 | 6 | -2
Cc1c(CCOC(=O)C2C3CC4CC(C3)CC2C4)sc[n+]1CC(=O)c1ccc(Br)cc1 (configuration not stated) | 53*! | 9 | -10 | 17 | 3
OC[C@@H]1CN(CCN2CCOCC2)C[C@H](n2cnc3c(N4CCCC4)ncnc32)O1 | . | -8 | . | . | 3
CCCCNC(=O)c1ccc2nc(CC)c(N(C)Cc3cccs3)n2c1 | . | -4 | . | . | -4
Cc1cc(N2CCN(C)CC2)ccc1NC(=O)c1c2c(nc3ccccc13)CCN(Cc1ccccc1)C2 | 0 | -5 | 16* | -16 | -11
O=C(NCc1ccc2c(c1)OCO2)c1nc(S(=O)(=O)Cc2ccccc2)ncc1Cl | 63* | -6 | -3 | 26 | 40
O=C(OCn1ncc(Cl)c(Cl)c1=O)c1cccc(C(F)(F)F)c1 | 59* | 52* | -1 | 38 | 50*
SMILES | CCR6 antagonist | EBI2 block | APJ ag | APJ antag | CXCR6 block
O=S(=O)(Nc1cc(Sc2cccc3cccnc23)c(O)c2ccccc12)c1ccc(F)cc1 | 65* | . | . | . | .
O=C1NC[C@H](c2ccccc2)OC(=O)[C@H](Cc2ccc(F)cc2)CC/C=C/C[C@H]1CC(=O)N(CCO)Cc1ccccc1 | 33 | -25 | . | . | 48*
CC(C)(C)c1ccc(NC(=O)COC(=O)c2ccc3ncsc3c2)cc1 | 13 | -7 | -2 | -13 | -8
CC(C)N(C)C1CCN(C(=O)Nc2ccc(Cl)cc2)CC1 | -14 | -26 | -4 | -6 | 0
O=C(Nc1cccc(Cl)c1)c1csc([C@H]2C[C@H](O)[C@@H](CO)O2)n1 | . | 2 | . | . | -3
Cc1ccc2[nH]c3c(c2c1)CN(C(=O)CN1CCN(c2cccc(C)c2C)CC1)CC3 | -12 | 15 | 1 | 3 | -1
CCOC(=O)c1c(NC(=O)C(NCCN(C)C)c2ccccc2)sc2c1CCCC2 (configuration not stated) | 54* | -26 | -7 | 35 | 31
O=C(/C=C/c1cccs1)c1ccc(NC(=O)c2cccc(Br)c2)cc1 | 14 | 58* | -2 | -16 | 11
O=C(Cc1ccccc1)N1CCN(C(=O)c2ccc([N+](=O)[O-])cc2)CC1 | 11 | 10 | -3 | 4 | -11
Cc1ccc(-c2csc(C(O)c3ccccc3)n2)cc1C (configuration not stated) | . | -4 | . | . | -6
O=C1C(Cl)=C(NC(=O)c2ccccc2)C(=O)C(Cl)=C1NC(=O)c1ccccc1 | . | 32 | 1 | -37 | 88*
CC(=O)SC(C[N+](=O)[O-])c1cn(C(C)=O)c2ccccc12 (configuration not stated) | 76* | -7 | -7 | -1 | 55*
CN(C)c1ccc(N=Nc2nccs2)cc1 | . | 16 | . | . | 51*
Cc1ccc(SCCNC(=O)c2ccc(C)c(S(=O)(=O)Nc3cccc(C)c3)c2)cc1 | 17 | 42 | -1 | -14 | 14
CS(=O)(=O)c1nc(-c2ccc(Br)cc2)cc(-c2ccccc2)c1C#N | -18 | 81* | 8 | -30 | -6
CC(C)(C)c1ccc(CN2N=Nc3ccccc3S2(=O)=O)cc1 | 64* | 7 | 9 | 33 | 49*
CC(=O)Nc1cc(-c2cccc(C(=O)N(C)C)c2)cn2c(-c3ccc(C(C)=O)cc3)cnc12 | . | 11 | . | . | 1
COc1cc(/C=C/C(=O)NC2CCCCC2)cc(OC)c1OC | 19 | 1 | -1 | 19 | 2
O=C1C=CC(=O)N1c1cccc(-c2ccccc2)c1 | 76* | 7 | 2 | -2 | 72*
COCCCn1c(SCc2cccc(C(F)(F)F)c2)nc2cc(OC)c(OC)cc2c1=N | 17 | 57* | -1 | 13 | 2
CSCCC(C(=O)NCc1ccccc1)n1c(Cc2cc(F)cc(F)c2)nc2ccccc21 (configuration not stated) | . | 9 | . | . | .
COc1ccccc1CNC(=O)Nc1nnc([C@H]2C[C@H](O)[C@@H](CO)O2)s1 | . | -5 | . | . | 1
COC(=O)[C@@]12C[C@@H](CC(=O)NCc3ccc(C)o3)C(=O)N(CCc3ccc(OC)c(OC)c3)C1=CCC(C)(C)C2 | . | 6 | . | . | .
Cc1ccnc(NC(=S)N2CCN(c3cccc(C(F)(F)F)c3)CC2)c1 | 51* | -7 | -5 | 28 | 39
COc1ccc(C2CCCN2C(=S)Nc2ccc(C)c(C)c2)cc1OC (configuration not stated) | 10 | 7 | 0 | -15 | -14
